# Laboratory results published in ChEMBL document CHEMBL3098105, “7,7'-Diazaindirubin--a small molecule inhibitor of casein kinase 2 in vitro and in cells” (Bioorg Med Chem, 2014).
# Key:
# SK-MEL-2 = test: Antiproliferative activity against human SK-MEL-2 cells after 3 days by sulforhodamine B assay; type: functional; conditions: SK-MEL-2, 72 h
# How it was run: (§1)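 Tested in the NCI 60 cell line panel. GI50 is the concentration giving 50% inhibition of cell growth, and values are the mean of two series of tests.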
# [1] = molecular target: Protein kinase C gamma type (Homo sapiens) (UniProt P05129); test: Inhibition of human PKCgamma assessed as residual activity at 1 uM relative to control
# [2] = molecular target: Serine/threonine-protein kinase 10 (Homo sapiens) (UniProt O94804); test: Inhibition of human LOK assessed as residual activity at 1 uM relative to control
# [3] = molecular target: Protein kinase C alpha type (Homo sapiens) (UniProt P17252); test: Inhibition of human PKCalpha assessed as residual activity at 1 uM relative to control
# [4] = Antiproliferative activity against human EKVX cells after 3 days by sulforhodamine B assay; type: functional; conditions: 72 h; how it was run: as §1
# [5] = molecular target: Ribosomal protein S6 kinase beta-1 (Homo sapiens) (UniProt P23443); test: Inhibition of human p70S6K assessed as residual activity at 1 uM relative to control
# MCF7 [6] = test: Cell cycle arrest in human MCF7 cells assessed as accumulation at sub-G1 phase at 0.25 uM after 24 hrs using propidium iodide staining by FACS analysis (reference value: 0.17%); type: functional
# [7] = molecular target: Protein kinase C iota type (Homo sapiens) (UniProt P41743); test: Inhibition of human PKCiota assessed as residual activity at 1 uM relative to control
# [8] = molecular target: MAP kinase-activated protein kinase 2 (Homo sapiens) (UniProt P49137); test: Inhibition of human MAPKAP-K2 assessed as residual activity at 1 uM relative to control
# [9] = molecular target: Serine/threonine-protein kinase Chk2 (Homo sapiens) (UniProt O96017); test: Inhibition of CHK2 (unknown origin) assessed as residual activity at 10 uM relative to control
# [10] = molecular target: Cyclin-dependent kinase 2/cyclin E1 (Homo sapiens) (UniProt P24864+P24941); test: Inhibition of human CDK2/cyclinE assessed as residual activity at 1 uM relative to control; type: protein-complex assay
# [11] = molecular target: Casein kinase II (Homo sapiens) (UniProt P67870+P68400+P19784); test: Inhibition of human CK2 assessed as residual activity at 1 uM relative to control; type: protein-complex assay
# [12] = Antiproliferative activity against human SF539 cells after 3 days by sulforhodamine B assay; type: functional; conditions: SF-539, 72 h; how it was run: as §1
# [13] = molecular target: Ephrin type-B receptor 2 (Homo sapiens) (UniProt P29323); test: Inhibition of human EphB2 assessed as residual activity at 1 uM relative to control
# [14] = molecular target: Tyrosine-protein kinase ABL1 (Homo sapiens) (UniProt P00519); test: Inhibition of ABL1 (unknown origin) assessed as residual activity at 1 uM relative to control
# [15] = molecular target: Receptor tyrosine-protein kinase erbB-2 (Homo sapiens) (UniProt P04626); test: Inhibition of ERBB2 (unknown origin) assessed as residual activity at 1 uM relative to control
# [16] = molecular target: Death-associated protein kinase 2 (Homo sapiens) (UniProt Q9UIK4); test: Inhibition of human DAPK2 assessed as residual activity at 1 uM relative to control
# [17] = molecular target: Tyrosine-protein kinase ABL1 (Homo sapiens) (UniProt P00519); test: Inhibition of human Abl assessed as residual activity at 1 uM relative to control
# [18] = Antiproliferative activity against human HOP92 cells after 3 days by sulforhodamine B assay; type: functional; conditions: HOP-92, 72 h; how it was run: as §1
# HCT-15 = test: Antiproliferative activity against human HCT15 cells after 3 days by sulforhodamine B assay; type: functional; conditions: HCT-15, 72 h; how it was run: as §1
# [19] = molecular target: Ephrin type-A receptor 4 (Homo sapiens) (UniProt P54764); test: Inhibition of human EphA4 assessed as residual activity at 1 uM relative to control
# [20] = molecular target: Protein-tyrosine kinase 6 (Homo sapiens) (UniProt Q13882); test: Inhibition of human BRK assessed as residual activity at 1 uM relative to control
# LOX IMVI = test: Antiproliferative activity against human LOXIMVI cells after 3 days by sulforhodamine B assay; type: functional; conditions: 72 h; how it was run: as §1
# MCF7 [21] = test: Cell cycle arrest in human MCF7 cells assessed as accumulation at G2/M phase at 1 uM after 24 hrs using propidium iodide staining by FACS analysis (reference value: 22.13%); type: functional
# [22] = molecular target: Ephrin type-B receptor 4 (Homo sapiens) (UniProt P54760); test: Inhibition of human EphB4 assessed as residual activity at 1 uM relative to control
# [23] = molecular target: T1, Serine/threonine-protein kinase Chk1 (Homo sapiens) (UniProt O14757); test: Inhibition of CHK1 (unknown origin) assessed as residual activity at 1 uM relative to control
# T1 sequence (whole entry): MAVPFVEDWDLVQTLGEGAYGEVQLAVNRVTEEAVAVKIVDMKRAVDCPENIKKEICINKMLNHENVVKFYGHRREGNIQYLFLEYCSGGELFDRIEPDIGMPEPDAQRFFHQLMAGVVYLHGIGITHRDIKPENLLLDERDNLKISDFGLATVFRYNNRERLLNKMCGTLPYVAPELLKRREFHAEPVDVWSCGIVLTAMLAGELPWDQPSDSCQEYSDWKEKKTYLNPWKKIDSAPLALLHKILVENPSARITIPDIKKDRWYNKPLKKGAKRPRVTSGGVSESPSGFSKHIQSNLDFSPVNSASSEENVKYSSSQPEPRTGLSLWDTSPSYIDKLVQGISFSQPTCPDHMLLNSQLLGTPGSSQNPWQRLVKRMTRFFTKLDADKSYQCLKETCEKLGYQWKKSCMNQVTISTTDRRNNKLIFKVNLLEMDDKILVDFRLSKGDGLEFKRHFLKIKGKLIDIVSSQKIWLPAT
# [24] = molecular target: Fibroblast growth factor receptor 1 (Homo sapiens) (UniProt P11362); test: Inhibition of FGF-R1 (unknown origin) assessed as residual activity at 10 uM relative to control
# [25] = molecular target: ALK tyrosine kinase receptor (Homo sapiens) (UniProt Q9UM73); test: Inhibition of human ALK assessed as residual activity at 1 uM relative to control
# [26] = molecular target: Serine/threonine-protein kinase TAO2 (Homo sapiens) (UniProt Q9UL54); test: Inhibition of human TAO2 assessed as residual activity at 1 uM relative to control
# [27] = Antiproliferative activity against human UACC257 cells after 3 days by sulforhodamine B assay; type: functional; conditions: UACC-257, 72 h
# [28] = molecular target: G protein-coupled receptor kinase 6 (Homo sapiens) (UniProt P43250); test: Inhibition of human GRK6 assessed as residual activity at 1 uM relative to control
# Sequence of Tyrosine-protein kinase ABL1 (Homo sapiens) (P00519 whole entry): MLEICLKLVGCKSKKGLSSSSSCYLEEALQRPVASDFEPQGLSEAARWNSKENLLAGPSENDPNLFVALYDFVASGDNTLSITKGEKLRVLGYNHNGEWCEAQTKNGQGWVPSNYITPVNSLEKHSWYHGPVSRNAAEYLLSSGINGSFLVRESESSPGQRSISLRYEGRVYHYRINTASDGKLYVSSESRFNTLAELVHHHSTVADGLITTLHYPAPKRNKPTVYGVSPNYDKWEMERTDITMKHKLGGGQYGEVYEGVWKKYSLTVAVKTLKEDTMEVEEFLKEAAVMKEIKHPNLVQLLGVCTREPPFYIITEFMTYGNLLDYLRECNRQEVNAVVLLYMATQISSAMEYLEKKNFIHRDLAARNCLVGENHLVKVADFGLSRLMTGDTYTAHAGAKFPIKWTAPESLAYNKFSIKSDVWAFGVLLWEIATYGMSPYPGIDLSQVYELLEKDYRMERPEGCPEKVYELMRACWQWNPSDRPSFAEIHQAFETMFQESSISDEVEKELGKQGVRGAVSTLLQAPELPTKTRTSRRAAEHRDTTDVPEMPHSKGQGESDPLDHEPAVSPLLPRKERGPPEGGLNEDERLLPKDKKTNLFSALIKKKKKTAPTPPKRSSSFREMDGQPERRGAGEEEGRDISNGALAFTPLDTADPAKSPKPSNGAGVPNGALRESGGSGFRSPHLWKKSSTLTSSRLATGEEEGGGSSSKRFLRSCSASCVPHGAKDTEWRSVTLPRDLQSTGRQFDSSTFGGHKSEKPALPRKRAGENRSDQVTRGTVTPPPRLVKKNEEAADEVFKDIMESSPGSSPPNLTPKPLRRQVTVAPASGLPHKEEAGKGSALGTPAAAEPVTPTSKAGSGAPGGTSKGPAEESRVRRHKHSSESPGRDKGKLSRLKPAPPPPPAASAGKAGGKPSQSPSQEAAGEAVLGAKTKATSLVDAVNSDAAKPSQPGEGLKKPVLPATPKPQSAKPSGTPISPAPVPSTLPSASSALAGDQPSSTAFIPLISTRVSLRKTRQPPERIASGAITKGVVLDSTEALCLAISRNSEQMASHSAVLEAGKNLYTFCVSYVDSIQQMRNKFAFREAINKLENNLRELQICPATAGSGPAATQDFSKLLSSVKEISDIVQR
# Sequence of Serine/threonine-protein kinase 10 (Homo sapiens) (O94804 whole entry, looked up): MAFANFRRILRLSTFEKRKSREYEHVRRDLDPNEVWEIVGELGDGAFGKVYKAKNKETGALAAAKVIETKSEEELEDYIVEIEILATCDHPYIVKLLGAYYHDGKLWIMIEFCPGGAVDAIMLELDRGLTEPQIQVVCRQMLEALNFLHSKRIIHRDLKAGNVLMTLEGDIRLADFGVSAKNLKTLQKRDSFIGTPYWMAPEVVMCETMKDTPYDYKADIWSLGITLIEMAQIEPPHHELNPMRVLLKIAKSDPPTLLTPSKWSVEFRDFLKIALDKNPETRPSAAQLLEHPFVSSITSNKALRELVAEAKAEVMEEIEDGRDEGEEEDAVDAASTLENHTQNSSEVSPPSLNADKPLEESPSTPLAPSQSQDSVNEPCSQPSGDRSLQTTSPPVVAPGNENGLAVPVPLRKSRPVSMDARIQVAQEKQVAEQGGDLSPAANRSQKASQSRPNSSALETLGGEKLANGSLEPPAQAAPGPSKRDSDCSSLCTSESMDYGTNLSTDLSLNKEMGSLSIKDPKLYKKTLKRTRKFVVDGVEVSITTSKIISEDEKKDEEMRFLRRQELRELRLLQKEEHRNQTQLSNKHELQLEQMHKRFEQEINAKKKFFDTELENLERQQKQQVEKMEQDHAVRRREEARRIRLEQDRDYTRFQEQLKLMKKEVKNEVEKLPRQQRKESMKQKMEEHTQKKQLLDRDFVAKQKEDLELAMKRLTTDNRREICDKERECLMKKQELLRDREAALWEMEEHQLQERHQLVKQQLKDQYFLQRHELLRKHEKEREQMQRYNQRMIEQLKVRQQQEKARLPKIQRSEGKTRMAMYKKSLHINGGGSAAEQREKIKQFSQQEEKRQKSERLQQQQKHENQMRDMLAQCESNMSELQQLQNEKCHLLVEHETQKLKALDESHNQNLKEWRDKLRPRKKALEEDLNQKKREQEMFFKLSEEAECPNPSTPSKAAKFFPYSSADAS
# Sequence of Ephrin type-A receptor 4 (Homo sapiens) (P54764 whole entry): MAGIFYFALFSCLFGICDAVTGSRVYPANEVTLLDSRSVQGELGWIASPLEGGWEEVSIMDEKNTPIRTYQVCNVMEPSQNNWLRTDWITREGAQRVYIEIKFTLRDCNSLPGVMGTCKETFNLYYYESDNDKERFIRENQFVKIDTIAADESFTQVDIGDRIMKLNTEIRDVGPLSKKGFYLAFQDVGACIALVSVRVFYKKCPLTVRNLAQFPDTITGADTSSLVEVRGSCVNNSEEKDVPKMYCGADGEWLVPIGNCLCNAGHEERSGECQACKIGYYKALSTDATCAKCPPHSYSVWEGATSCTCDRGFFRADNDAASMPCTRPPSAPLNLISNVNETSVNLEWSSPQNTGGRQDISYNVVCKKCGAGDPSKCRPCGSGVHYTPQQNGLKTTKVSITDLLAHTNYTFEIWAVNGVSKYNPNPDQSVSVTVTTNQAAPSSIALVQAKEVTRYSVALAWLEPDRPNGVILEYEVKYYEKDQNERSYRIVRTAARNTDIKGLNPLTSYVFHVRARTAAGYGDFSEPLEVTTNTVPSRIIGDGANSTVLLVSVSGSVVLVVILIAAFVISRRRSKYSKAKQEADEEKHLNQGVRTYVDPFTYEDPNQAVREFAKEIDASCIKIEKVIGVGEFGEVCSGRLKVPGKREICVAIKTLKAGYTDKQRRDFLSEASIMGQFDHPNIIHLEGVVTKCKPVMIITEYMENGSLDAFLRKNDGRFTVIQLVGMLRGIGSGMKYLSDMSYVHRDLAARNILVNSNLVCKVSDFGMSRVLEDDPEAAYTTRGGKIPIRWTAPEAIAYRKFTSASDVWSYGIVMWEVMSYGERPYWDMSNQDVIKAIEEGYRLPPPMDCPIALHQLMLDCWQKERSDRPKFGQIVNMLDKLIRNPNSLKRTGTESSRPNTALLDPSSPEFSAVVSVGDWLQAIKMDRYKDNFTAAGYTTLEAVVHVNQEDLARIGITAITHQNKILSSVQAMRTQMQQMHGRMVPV
# Sequence of Fibroblast growth factor receptor 1 (Homo sapiens) (P11362 22-822 limits assumed): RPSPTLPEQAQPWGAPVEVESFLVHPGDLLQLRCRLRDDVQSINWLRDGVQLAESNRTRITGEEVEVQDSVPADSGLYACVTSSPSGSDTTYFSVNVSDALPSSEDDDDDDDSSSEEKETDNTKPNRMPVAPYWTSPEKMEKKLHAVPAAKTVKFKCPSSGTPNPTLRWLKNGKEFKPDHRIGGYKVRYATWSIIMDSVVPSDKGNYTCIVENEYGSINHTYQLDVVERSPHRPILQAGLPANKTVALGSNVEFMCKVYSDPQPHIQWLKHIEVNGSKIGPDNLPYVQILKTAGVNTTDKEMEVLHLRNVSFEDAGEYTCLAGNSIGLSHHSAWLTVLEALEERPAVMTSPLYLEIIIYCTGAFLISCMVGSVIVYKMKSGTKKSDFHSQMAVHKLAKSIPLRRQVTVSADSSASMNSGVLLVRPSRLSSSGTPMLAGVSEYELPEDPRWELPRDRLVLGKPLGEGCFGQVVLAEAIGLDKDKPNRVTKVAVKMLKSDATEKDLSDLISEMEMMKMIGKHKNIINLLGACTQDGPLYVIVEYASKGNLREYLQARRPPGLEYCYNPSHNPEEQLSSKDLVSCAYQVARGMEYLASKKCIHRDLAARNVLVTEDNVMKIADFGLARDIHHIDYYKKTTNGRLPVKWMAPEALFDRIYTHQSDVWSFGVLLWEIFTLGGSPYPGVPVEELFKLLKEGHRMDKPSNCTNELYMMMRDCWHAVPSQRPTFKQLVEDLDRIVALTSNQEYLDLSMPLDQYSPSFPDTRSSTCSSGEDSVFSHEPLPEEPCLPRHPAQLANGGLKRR
# Sequence of Protein-tyrosine kinase 6 (Homo sapiens) (Q13882 whole entry, looked up): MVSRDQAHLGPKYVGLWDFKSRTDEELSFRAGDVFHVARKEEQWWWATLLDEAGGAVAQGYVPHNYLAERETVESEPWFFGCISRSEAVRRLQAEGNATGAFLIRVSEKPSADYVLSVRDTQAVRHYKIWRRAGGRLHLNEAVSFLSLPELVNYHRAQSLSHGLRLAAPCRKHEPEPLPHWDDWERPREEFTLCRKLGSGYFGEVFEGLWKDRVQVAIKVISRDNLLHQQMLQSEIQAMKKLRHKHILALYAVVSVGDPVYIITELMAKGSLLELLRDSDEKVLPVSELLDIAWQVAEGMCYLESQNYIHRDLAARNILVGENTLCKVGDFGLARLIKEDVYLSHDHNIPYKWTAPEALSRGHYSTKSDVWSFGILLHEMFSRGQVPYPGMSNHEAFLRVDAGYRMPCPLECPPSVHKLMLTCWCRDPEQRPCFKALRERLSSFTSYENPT
smiles,measurement,setting,value
O=C1Nc2ncccc2/C1=C1/Nc2ncccc2C1=O,GI50,SK-MEL-2,1710 nM
same,Activity,[1],114%
same,Activity,[2],93%
same,Activity,[3],88%
same,GI50,[4],1270 nM
same,Activity,[5],133%
same,Activity,MCF7 [6],0.17%
same,Activity,[7],92%
same,Activity,[8],67%
same,Activity,[9],84%
same,Activity,[10],79%
same,Activity,[11],49%
same,GI50,[12],1900 nM
same,Activity,[13],127%
same,Activity,[14],96%
same,Activity,[15],99%
same,Activity,[16],114%
same,Activity,[17],122%
same,GI50,[18],3040 nM
same,GI50,HCT-15,575 nM
same,Activity,[19],78%
same,Activity,[20],102%
same,GI50,LOX IMVI,338 nM
same,Activity,MCF7 [21],22.63%
same,Activity,[22],116%
same,Activity,[23],99%
same,Activity,[24],81%
same,Activity,[25],97%
same,Activity,[26],88%
same,GI50,[27],214 nM
same,Activity,[28],94%
